# Activity calls are given as the source filed them. The calls are words filed in the database; no cut-off is given here.
# Assays:
# Tyrosinase [1] = target: T1, Tyrosinase (Agaricus bisporus, UniProt O42713); assay: Inhibition of mushroom tyrosinase
# T1 sequence (O42713 whole entry): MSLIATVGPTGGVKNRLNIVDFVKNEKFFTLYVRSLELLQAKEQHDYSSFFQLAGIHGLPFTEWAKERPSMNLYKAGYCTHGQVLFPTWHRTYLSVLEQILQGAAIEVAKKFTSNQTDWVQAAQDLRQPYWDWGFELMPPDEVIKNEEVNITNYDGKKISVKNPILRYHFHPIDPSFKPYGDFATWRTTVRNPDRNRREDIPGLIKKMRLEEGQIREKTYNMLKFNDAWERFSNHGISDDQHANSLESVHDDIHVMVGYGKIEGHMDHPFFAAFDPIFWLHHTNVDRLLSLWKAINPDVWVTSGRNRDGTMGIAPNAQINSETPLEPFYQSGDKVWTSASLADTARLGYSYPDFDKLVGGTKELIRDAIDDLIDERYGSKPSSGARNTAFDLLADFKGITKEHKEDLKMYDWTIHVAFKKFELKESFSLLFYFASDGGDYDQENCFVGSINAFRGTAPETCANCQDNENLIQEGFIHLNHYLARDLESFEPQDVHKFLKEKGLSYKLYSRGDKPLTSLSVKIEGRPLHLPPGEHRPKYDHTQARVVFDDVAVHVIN
# [2] = Antioxidant activity assessed as DPPH free radical scavenging activity after 10 mins; type: functional
# B16-F1 [3] = assay: Antimelanogenic activity in mouse B16-F1 cells assessed as reduction in alpha-MSH-stimulated melanin production preincubated for 72 hrs followed by alpha-MSH-stimulation and measured after 2 hrs; type: functional, cell-based
# Outline: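 B16F1 cells seeded at 1 × 10⁵ cells/well, exposed to compound at indicated concentrations (up to 150 μM) together with 200 nM α-MSH for 72 h. Cells washed twice in PBS, dissolved in 1 N NaOH with 10% DMSO at 80 °C for 2 h, lysate absorbance read at 405 nm. IC₅₀ for melanin production; mean (SD) of three independent experiments.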
# Tyrosinase [4] = target: T2, Tyrosinase (Mus musculus, UniProt P11344); assay: Inhibition of tyrosinase in mouse B16-F1 cells; type: cell-based
# T2 sequence (P11344 whole entry): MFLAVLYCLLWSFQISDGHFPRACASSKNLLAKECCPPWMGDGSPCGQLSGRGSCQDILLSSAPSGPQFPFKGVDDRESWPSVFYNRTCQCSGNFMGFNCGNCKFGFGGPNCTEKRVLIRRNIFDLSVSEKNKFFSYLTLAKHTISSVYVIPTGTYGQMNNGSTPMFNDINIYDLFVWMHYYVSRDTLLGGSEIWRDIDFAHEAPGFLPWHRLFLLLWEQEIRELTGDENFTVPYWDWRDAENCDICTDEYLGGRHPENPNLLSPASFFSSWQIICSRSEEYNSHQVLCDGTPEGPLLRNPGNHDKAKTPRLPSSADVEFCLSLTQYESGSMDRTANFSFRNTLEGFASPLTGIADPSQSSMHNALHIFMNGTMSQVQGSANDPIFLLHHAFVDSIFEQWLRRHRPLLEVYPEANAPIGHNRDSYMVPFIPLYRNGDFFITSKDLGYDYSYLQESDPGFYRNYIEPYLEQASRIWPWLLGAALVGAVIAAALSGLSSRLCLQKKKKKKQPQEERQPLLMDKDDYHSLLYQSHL
# Outline: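 Lysate of B16F1 cells in RIPA buffer, spun 13,000 rpm for 30 min at 4 °C, supernatant protein quantified by BCA. IC₅₀; mean (SD) of three independent experiments.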
# [5] = Metal chelating activity of the compound assessed as Cu2+-compound complex formation at 50 uM after 10 mins by UV-Vis spectrophotometric analysis
# Outline: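 Copper chelation by UV–vis spectra (220–400 nm). 50 μL of 50 μM compound in ethanol mixed with 0.95 mL aqueous 10 μM CuSO₄, or water as control, incubated at 25 °C for 10 min before spectra recorded.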
# B16-F1 [6] = assay: Cytotoxicity against mouse B16-F1 cells at 100 to 200 uM after 72 hrs by MTT assay; type: cell-based; details: b16-f1, 72 h
# Outline: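 B16F1 cells grown in DMEM with 10% FBS and 1% penicillin/streptomycin at 37 °C, 5% CO₂. Seeded 1 × 10⁴ cells/well, treated at 100, 150 and 200 μM for 72 h. Medium removed, MTT added for 1 h, formazan dissolved in DMSO, absorbance at 570 nm. Mean SD of three independent experiments vs untreated cells.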
# [7] = Drug uptake in mouse B16-F1 cells; type: ADME, cell-based
IC50 (Tyrosinase [1]) [µM],EC50 [2] [µM],IC50 (B16-F1 [3]) [µM],IC50 (Tyrosinase [4]) [µM],Activity [5],Drug uptake [7],SMILES,Activity (B16-F1 [6])
108,830,> 150,88.4,Active,,COc1cc(/C=C/C(=O)NCCCCNC(=O)/C=C/c2ccc(O)c(OC)c2)ccc1O [TERRESTRIBISAMIDE],Non-Toxic
98.3,150,123,65.2,Active,Active,COc1cc(/C=C/C(=O)NCCCNC(=O)/C=C/c2ccc(O)c(OC)c2)ccc1O,Non-Toxic
3.4,> 5000,45.6,4.6,Active,,O=C(/C=C/c1ccc(O)cc1)NCCCNC(=O)/C=C/c1ccc(O)cc1,Non-Toxic
55.3,2310,111,46.7,Active,Active,COc1ccc(/C=C/C(=O)NCCCNC(=O)/C=C/c2ccc(OC)c(O)c2)cc1O,Non-Toxic
> 150,> 5000,> 150,> 150,,Active,O=C(/C=C/c1cccc(O)c1)NCCCCNC(=O)/C=C/c1cccc(O)c1,Non-Toxic
84.2,2210,> 150,> 150,,,COc1ccc(/C=C/C(=O)NCCNC(=O)/C=C/c2ccc(OC)c(O)c2)cc1O,Non-Toxic
80.2,4200,> 150,> 150,,,COc1ccc(/C=C/C(=O)NCCCCNC(=O)/C=C/c2ccc(OC)c(O)c2)cc1O,Non-Toxic
> 150,90,> 150,> 150,,,COc1cc(/C=C/C(=O)NCCNC(=O)/C=C/c2ccc(O)c(OC)c2)ccc1O,Non-Toxic
6.5,> 5000,> 150,> 150,,Active,O=C(/C=C/c1ccc(O)cc1)NCCCCNC(=O)/C=C/c1ccc(O)cc1,Non-Toxic
,180,,,,,O=C1O[C@H]([C@@H](O)CO)C(O)=C1O [ASCORBIC ACID],
,1700,148,,,,OC[C@H]1O[C@@H](Oc2ccc(O)cc2)[C@H](O)[C@@H](O)[C@@H]1O [ARBUTIN],
95.3,> 5000,> 150,> 150,,,O=C(/C=C/c1cccc(O)c1)NCCNC(=O)/C=C/c1cccc(O)c1,Non-Toxic
55.2,> 5000,95.3,40.2,Active,,O=C(/C=C/c1cccc(O)c1)NCCCNC(=O)/C=C/c1cccc(O)c1,Non-Toxic
4.6,> 5000,> 150,> 150,,,O=C(/C=C/c1ccc(O)cc1)NCCNC(=O)/C=C/c1ccc(O)cc1,Non-Toxic

# Reference: ChEMBL document CHEMBL4382225, “Dimeric cinnamoylamide analogues for regulation of tyrosinase activity in melanoma cells: A role of diamide-link chain length” (Bioorg Med Chem, 2018)
